Data published in ChEMBL document CHEMBL1121685, “Development of new mitomycin C and porfiromycin analogues” (J Med Chem, 1981).

Experiments:
Mus musculus [1] = assay: Minimum effective dose that show activity against P-388 murine leukemia cells in CDF1 female mice, after intraperitoneal administration (optimal dose is 6.4 mg/kg); format: functional; settings: P388, ip, read-out: MED
Outline: (§1)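 10⁶ P-388 ascites cells implanted ip in CDF₁ female mice. Six mice per dose, 10 saline-injected controls, and a concurrent mitomycin C reference group. %T/C = median survival time of treated/control × 100. MED is the lowest dose giving %T/C > 125. Therapeutic ratio = optimal dose/MED.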

[2] = Therapeutic ratio is expressed as ratio of optimal dose and minimum effective dose; format: ADME; settings: mouse; read-out: TR; outline: as §1
Mus musculus [3] = assay: Antitumor activity against P-388 murine leukemia cells in CDF1 female mice after intraperitoneal administration at the specified optimal dose of 6.4 mg/kg; format: functional
Mus musculus [4] = assay: Minimum effective dose that show activity against P-388 murine leukemia cells in CDF1 female mice, after intraperitoneal administration (optimal dose is 3.2 mg/kg); format: functional; settings: P388, ip, read-out: MED; outline: as §1
Mus musculus [5] = assay: Antitumor activity against P-388 murine leukemia cells in CDF1 female mice after intraperitoneal administration at the specified optimal dose of 3.2 mg/kg; format: functional
Mus musculus [6] = assay: Antitumor activity against P-388 murine leukemia cells in CDF1 female mice after intraperitoneal administration at the specified optimal dose of 25.6 mg/kg; format: functional
Mus musculus [7] = assay: Minimum effective dose that show activity against P-388 murine leukemia cells in CDF1 female mice, after intraperitoneal administration (optimal dose is 25.6 mg/kg); format: functional; settings: P388, ip, read-out: MED; outline: as §1
Mus musculus [8] = assay: Minimum effective dose that show activity against P-388 murine leukemia cells in CDF1 female mice, after intraperitoneal administration (optimal dose is 12.8 mg/kg); format: functional; settings: P388, ip, read-out: MED; outline: as §1
Mus musculus [9] = assay: Antitumor activity against P-388 murine leukemia cells in CDF1 female mice after intraperitoneal administration at the specified optimal dose of 12.8 mg/kg; format: functional
Mus musculus [10] = species: Mus musculus; assay: Degree of leukopenia produced by compound is assessed form Percent change in white cells on days 5; format: functional
Outline: (§2)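 BDG₁ male mice received a single ip dose on day 0. The dose series topped out at the LD₅₀ level, or at twice the optimal dose for some agents. Total white blood cell count was taken on days 3, 5 and 7 and expressed as % change from untreated controls. Significance was set at p ≤ 0.05 or p ≤ 0.01.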

Mus musculus [11] = species: Mus musculus; assay: Half-wave potential produced by the compound at their optimal dose; format: functional; design: unit not given here
Mus musculus [12] = assay: Effect of compound on total white blood cell count in BDG1 male mice, after intraperitoneal administration at a dose 6.4 mg/kg on day 7; format: functional; outline: as §2
Mus musculus [13] = assay: Effect of compound on total white blood cell count in BDG1 male mice, after intraperitoneal administration at a dose of 6.4 mg/kg on day 5; format: functional
Outline: (§3)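 Single ip dose given on day 0 to BDG₁ male mice. Total white blood cell count measured on days 3, 5 and 7, expressed as % change from control. Highest dose was at the LD₅₀, or at twice the optimal dose where so footnoted. Significance reported at p ≤ 0.05 and p ≤ 0.01. D marks death of one or more mice.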

Mus musculus [14] = assay: Effect of compound on total white blood cell count in BDG1 male mice, after intraperitoneal administration at a dose of 12.8 mg/kg on day 5; format: functional; outline: as §2
Mus musculus [15] = assay: Effect of compound on total white blood cell count in BDG1 male mice, after intraperitoneal administration at a dose of 25.6 mg/kg on day 3 (highest dose was twice the optimal dose); format: functional
Mus musculus [16] = assay: Effect of compound on total white blood cell count in BDG1 male mice, after intraperitoneal administration at a dose of 6.4 mg/kg on day 3; format: functional; outline: as §3
Mus musculus [17] = assay: Effect of compound on total white blood cell count in BDG1 male mice, after intraperitoneal administration at a dose of 12.8 mg/kg on day 3; format: functional; outline: as §2
Mus musculus [18] = assay: Effect of compound on total white blood cell count in BDG1 male mice, after intraperitoneal administration at a dose of 45 mg/kg on day 3; format: functional; outline: as §3
Mus musculus [19] = assay: Number of cured survivors, 45 days after administration of compound at a dose of 24 mg/kg/day in mice; format: functional
Mus musculus [20] = assay: Effect of compound on total white blood cell count in BDG1 male mice, after intraperitoneal administration at a dose of 25.3 mg/kg on day 7; format: functional
Outline: (§4)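 Single ip dose given on day 0 to BDG1 male mice over a descending dose series. Total white blood cell count is expressed as % change from untreated control on days 3, 5 and 7. Significance is flagged at p ≤ 0.05 and p ≤ 0.01.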

Mus musculus [21] = assay: Number of tumored survivors, 45 days after administration of compound at a dose of 24 mg/kg/day in mice; format: functional
Mus musculus [22] = assay: Effect of compound on total white blood cell count in BDG1 male mice, after intraperitoneal administration at a dose of 33.8 mg/kg on day 5; format: functional; outline: as §4
Mus musculus [23] = assay: Effect of compound on total white blood cell count in BDG1 male mice, after intraperitoneal administration at a dose of 25.3 mg/kg on day 5; format: functional; outline: as §4
Mus musculus [24] = assay: Activity of compound dose of 24 mg/kg/day against Murine B-16 Melanocarcinoma in mice; format: functional
Mus musculus [25] = assay: Effect of compound on total white blood cell count in BDG1 male mice, after intraperitoneal administration at a dose of 45 mg/kg on day 7; format: functional; outline: as §3
Mus musculus [26] = assay: Effect of compound on total white blood cell count in BDG1 male mice, after intraperitoneal administration at a dose of 33.8 mg/kg on day 7; format: functional; outline: as §4
Mus musculus [27] = assay: Activity of compound dose of 1.5 mg/kg/day against Murine B-16 Melanocarcinoma in mice; format: functional
Mus musculus [28] = assay: Effect of compound on total white blood cell count in BDG1 male mice, after intraperitoneal administration at a dose of 33.8 mg/kg on day 3; format: functional; outline: as §4
Mus musculus [29] = assay: Activity of compound dose of 3 mg/kg/day against Murine B-16 Melanocarcinoma in mice; format: functional
Mus musculus [30] = assay: Activity of compound dose of 12 mg/kg/day against Murine B-16 Melanocarcinoma in mice; format: functional
Mus musculus [31] = assay: Effect of compound on total white blood cell count in BDG1 male mice, after intraperitoneal administration at a dose of 45 mg/kg on day 5; format: functional; outline: as §3
Mus musculus [32] = assay: Effect of compound on total white blood cell count in BDG1 male mice, after intraperitoneal administration at a dose of 25.3 mg/kg on day 3; format: functional; outline: as §4
Mus musculus [33] = assay: Activity of compound dose of 6 mg/kg/day against Murine B-16 Melanocarcinoma in mice; format: functional
Mus musculus [34] = assay: Number of tumored survivors, 45 days after administration of compound at a dose of 12 mg/kg/day in mice; format: functional
Mus musculus [35] = assay: Number of cured survivors, 45 days after administration of compound at a dose of 12 mg/kg/day in mice; format: functional
Mus musculus [36] = assay: Effect of compound on total white blood cell count in BDG1 male mice, after intraperitoneal administration at a dose of 90.5 mg/kg on day 5; format: functional
Mus musculus [37] = assay: Effect of compound on total white blood cell count in BDG1 male mice, after intraperitoneal administration at a dose of 90.5 mg/kg on day 3; format: functional
Mus musculus [38] = assay: Effect of compound on total white blood cell count in BDG1 male mice, after intraperitoneal administration at a dose of 67.9 mg/kg on day 3; format: functional; outline: as §3

SMILES | selectivity ratio [2] | T/C (Mus musculus [6]) [%] | minimal effective dose (Mus musculus [7]) [mg/kg] | minimal effective dose (Mus musculus [8]) [mg/kg] | T/C (Mus musculus [9]) [%] | other results
COC12[C@@H]3N[C@@H]3CN1C1=C(C(=O)C(NCC(N)=O)=C(C)C1=O)[C@@H]2COC(N)=O (stereo not given in full) | 16 |  |  |  |  | minimal effective dose (Mus musculus [1]): 0.4 mg/kg; T/C (Mus musculus [3]): 217%
COC1=C(C)C(=O)C2=C(C1=O)[C@H](COC(N)=O)C1(OC)[C@H]3[C@@H](CN21)N3C (stereo not given in full) | 8 |  |  |  |  | minimal effective dose (Mus musculus [4]): 0.4 mg/kg; T/C (Mus musculus [5]): 180%
C=C(Cl)CNC1=C(C)C(=O)C2=C(C1=O)[C@H](COC(N)=O)C1(OC)[C@@H]3N[C@@H]3CN21 (stereo not given in full) | 8 | 178 | 3.2 |  |  | 
C#CCN(C)C1=C(C)C(=O)C2=C(C1=O)[C@H](COC(N)=O)C1(OC)[C@@H]3N[C@@H]3CN21 (stereo not given in full) | 16 |  |  | 0.8 | 210 | 
COC12[C@@H]3N[C@@H]3CN1C1=C(C(=O)C(NCc3cccnc3)=C(C)C1=O)[C@@H]2COC(N)=O (stereo not given in full) | 4 |  |  | 3.2 | 167 | 
COC12[C@@H]3N[C@@H]3CN1C1=C(C(=O)C(NCCc3ccccc3)=C(C)C1=O)[C@@H]2COC(N)=O (stereo not given in full) |  | 194 | 1.6 |  |  | 
C#CC(C)(C)NC1=C(C)C(=O)C2=C(C1=O)[C@H](COC(N)=O)C1(OC)[C@@H]3N[C@@H]3CN21 (stereo not given in full) | 16 | 178 | 1.6 |  |  | 
COC12[C@@H](COC(N)=O)c3c(O)c(N=C4C=CC(=O)C=C4)c(C)c(O)c3N1C[C@@H]1[C@H]2N1C (stereo not given in full) | 4 |  |  |  |  | minimal effective dose (Mus musculus [1]): 1.6 mg/kg; T/C (Mus musculus [3]): 137%
COC12[C@@H]3N[C@@H]3CN1C1=C(C(=O)C(NCCCO)=C(C)C1=O)[C@@H]2COC(N)=O (stereo not given in full) | 8 | 244 | 3.2 |  |  | Change (Mus musculus [10]): -43%; E1/2 (Mus musculus [11]): -0.42
COC12[C@@H]3N[C@@H]3CN1C1=C(C(=O)C(NCc3ccc(S(N)(=O)=O)cc3)=C(C)C1=O)[C@@H]2COC(N)=O (stereo not given in full) | 4 | 150 | 6.4 |  |  | 
C=CCNC1=C(C)C(=O)C2=C(C1=O)[C@H](COC(N)=O)C1(OC)[C@H]3[C@@H](CN21)N3C (stereo not given in full) | 4 |  |  | 3.2 | 189 | 
COC(=O)CNC1=C(C)C(=O)C2=C(C1=O)[C@H](COC(N)=O)C1(OC)[C@@H]3N[C@@H]3CN21 (stereo not given in full) | 32 |  |  |  | 300 | Change (Mus musculus [12]): -21%; Change (Mus musculus [13]): -55%; Change (Mus musculus [14]): -68%; Change (Mus musculus [15]): -65%; Change (Mus musculus [16]): -39%; Change (Mus musculus [17]): -55%
COC12[C@@H]3N[C@@H]3CN1C1=C(C(=O)C(NCC3CCCO3)=C(C)C1=O)[C@@H]2COC(N)=O (stereo not given in full) | 64 | 289 | 0.4 |  |  | Change (Mus musculus [18]): -76%; Survivors (Mus musculus [19]): 4; Change (Mus musculus [20]): -19%; Survivors (Mus musculus [21]): 3; Change (Mus musculus [22]): -62%; Change (Mus musculus [23]): -54%; T/C (Mus musculus [24]): 326%; Change (Mus musculus [25]): -25%; Change (Mus musculus [26]): -13%; T/C (Mus musculus [27]): 146%; Change (Mus musculus [28]): -58%; T/C (Mus musculus [29]): 173%; Change (Mus musculus [10]): -54%; E1/2 (Mus musculus [11]): -0.41; T/C (Mus musculus [30]): 240%; Change (Mus musculus [31]): -72%; Change (Mus musculus [32]): -44%; T/C (Mus musculus [33]): 179%; Survivors (Mus musculus [34]): 1; Survivors (Mus musculus [35]): 1
COC12[C@@H](COC(N)=O)C3=C(C(=O)C(C)=C(NC4CC4)C3=O)N1C[C@@H]1[C@H]2N1C (stereo not given in full) | 2 |  |  |  | 167 | 
COC12[C@@H](COC(N)=O)C3=C(C(=O)C(C)=C(NCc4ccco4)C3=O)N1C[C@@H]1[C@H]2N1C (stereo not given in full) | 16 | 261 | 1.6 |  |  | 
COC12[C@@H](COC(N)=O)C3=C(C(=O)C(C)=C(NCCCO)C3=O)N1C[C@@H]1[C@H]2N1C (stereo not given in full) | 16 | 239 | 1.6 |  |  | Change (Mus musculus [36]): -72%; Change (Mus musculus [37]): -78%; Change (Mus musculus [38]): -85%
COC12[C@@H]3N[C@@H]3CN1C1=C(C(=O)C(NCc3ccccc3)=C(C)C1=O)[C@@H]2COC(N)=O (stereo not given in full) | 8 |  |  | 1.6 | 188 | 
COC12[C@@H]3N[C@@H]3CN1C1=C(C(=O)C(NCCCCl)=C(C)C1=O)[C@@H]2COC(N)=O (stereo not given in full) | 2 |  |  | 6.4 | 140 | 
CO[C@@]12[C@H](COC(N)=O)C3=C(C(=O)C(C)=C(N)C3=O)N1C[C@H]1[C@@H]2N1C (stereo not given in full) [PORFIROMYCIN] | 16 |  |  | 0.8 | 225 | 
